Measurements: PMC3240942 (Molecular cell, 2011)

Key:
[1] = target: T1, Sirt1 (Mus musculus, UniProt Q923E4); assay: Inhibition of Sirt1 deacetylation of p53 in transfected H1299 cells; assay type: cell-based; conditions: 10-fold molar excess of expression vector, 20 μM etoposide 1 hr
T1 sequence (Q923E4 1-737): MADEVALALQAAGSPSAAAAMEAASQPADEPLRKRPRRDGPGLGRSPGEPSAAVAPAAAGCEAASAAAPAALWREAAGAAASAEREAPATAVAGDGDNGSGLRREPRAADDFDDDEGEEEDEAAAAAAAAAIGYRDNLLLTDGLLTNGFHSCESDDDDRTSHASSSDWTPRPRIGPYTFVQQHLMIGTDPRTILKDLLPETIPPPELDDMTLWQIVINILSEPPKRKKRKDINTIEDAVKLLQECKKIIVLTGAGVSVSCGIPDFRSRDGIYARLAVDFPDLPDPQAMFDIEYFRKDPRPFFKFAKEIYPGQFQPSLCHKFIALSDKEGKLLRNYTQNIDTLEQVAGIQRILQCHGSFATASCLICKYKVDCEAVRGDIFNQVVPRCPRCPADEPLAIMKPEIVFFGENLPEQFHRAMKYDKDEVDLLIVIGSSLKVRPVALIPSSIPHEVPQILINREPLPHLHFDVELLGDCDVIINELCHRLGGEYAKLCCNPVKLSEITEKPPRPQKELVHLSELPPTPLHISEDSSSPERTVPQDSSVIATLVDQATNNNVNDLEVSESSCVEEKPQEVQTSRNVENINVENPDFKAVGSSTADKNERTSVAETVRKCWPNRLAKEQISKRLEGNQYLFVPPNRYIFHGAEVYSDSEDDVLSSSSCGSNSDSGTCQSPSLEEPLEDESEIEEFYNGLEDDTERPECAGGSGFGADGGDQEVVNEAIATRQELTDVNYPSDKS
Summary of the method: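 H1299 cells transiently co-transfected with expression vectors for p53 and V5-tagged Sirt1, plus a 10-fold molar excess of a vector expressing the Flag-tagged test peptide (with or without a nuclear localization signal). After 48 h, cells are exposed to 20 μM etoposide for 1 hr before harvest. Acetylated p53 is detected by immunoblot with an antibody specific for acetyl-K382.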

[2] = target: T1, Sirt1; conditions: binds to deacetylase core of Sirt1; ref Kim et al., 2008; Zhao et al.; cited from earlier work

inhibition of Sirt1 activity in vivo (p53 deacetylation) [1]: also inhibited Sirt1 activity
Substance: DBC1: Deleted in Breast Cancer 1, endogenous Sirt1 inhibitor
effect on Sirt1 activity [2]: inhibits its activity
